Test results reported in ChEMBL document CHEMBL5724801, “EUbOPEN Chemogenomics Library - Multiplex” (2024).
“And” between values parts separate entries of the source, which are not always exact repeats. Identical values can stand only once.

Key:
[1] = tested on: HEK-293T; assay: Multiplex assay against HEK293T; assay type: toxicity, cell-based; conditions: human
Summary of the method: (§1)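 Live cells carried four stains from seeding: Hoechst33342, BioTracker Green Microtubule Cytoskeleton Dye, MitoTracker Red and Annexin V Alexa Fluor 680. They were imaged on a CQ1 microscope at 37°C and 5% CO2 after compound addition. Using CellPathfinder machine-learning gating, cells were split into Hoechst high-intensity objects or normal cells, normal cells into healthy, pyknosed or fragmented nuclei, and pyknosed cells into mitotic or apoptotic; tubulin, mitochondrial-mass and membrane-permeability phenotypes are per cents of healthy-nucleus cells.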

[2] = tested on: U2OS; assay: Multiplex assay against U2OS; assay type: toxicity, cell-based; conditions: human; summary of the method: as §1
[3] = 24 h, 1 µM, compound concentration 1 uM
[4] = 24 h, 10 µM, compound concentration 10 uM
[5] = 48 h, 1 µM, compound concentration 1 uM
[6] = 48 h, 10 µM, compound concentration 10 uM
[7] = 12 h, 1 µM, compound concentration 1 uM
[8] = 12 h, 10 µM, compound concentration 10 uM

Question: How did the “Total Cell Count” value [1, 3] turn out when `COc1ccc2c(c1)C(C(=O)N(Cc1ccc(N(C)C)cc1)c1ccc(C(C)C)cc1)CCC2.Cl` (stereo not drawn) was run?
Answer: The value was 567 and 399.

Question: And the “Population Apoptotic (%)” value [1, 4]?
Answer: Its value is 35% and 45%.

Question: And the “Population Fragmented Nuclei (%)” value [1, 4]?
Answer: Its value is 9% and 7%.

Question: What about the “Population Healthy Nuclei (%)” value [1, 4] of the same molecule?
Answer: Its value is 73% and 76%.

Question: What about the “Population Hoechst High Intensity Objects (%)” value [1, 4] of the same molecule?
Answer: Its value is 10% and 6%.

Question: What about the “Population Membrane Permeable-Phenotype (%)” value [1, 4] of the same molecule?
Answer: Its value is 1% and 0%.

Question: What about the “Population Mitochondria Different-Phenotype (%)” value [1, 4] of the same molecule?
Answer: Its value is 51% and 60%.

Question: What about the “Population Mitotic Cells (%)” value [1, 4] of the same molecule?
Answer: The value was 64% and 55%.

Question: And the “Population Normal (%)” value [1, 4]?
Answer: Its value is 89% and 93%.

Question: What about the “Population Pyknosed Nuclei (%)” value [1, 4] of the same molecule?
Answer: The value was 17% and 16%.

Question: And the “Population Tubulin-Different-Phenotype (%)” value [1, 4]?
Answer: The value was 70% and 60%.

Question: What about the “Total Cell Count” value [1, 4] of the same molecule?
Answer: The value was 409 and 389.

Question: What about the “Population Apoptotic (%)” value [1, 5] of the same molecule?
Answer: The value was 20% and 46%.

Question: What about the “Population Fragmented Nuclei (%)” value [1, 5] of the same molecule?
Answer: The value was 12%.

Question: And the “Population Healthy Nuclei (%)” value [1, 5]?
Answer: Its value is 80% and 81%.

Question: And the “Population Hoechst High Intensity Objects (%)” value [1, 5]?
Answer: Its value is 1% and 4%.

Question: And the “Population Membrane Permeable-Phenotype (%)” value [1, 5]?
Answer: Its value is 1% and 0%.

Question: And the “Population Mitochondria Different-Phenotype (%)” value [1, 5]?
Answer: The value was 10% and 17%.

Question: What about the “Population Mitotic Cells (%)” value [1, 5] of the same molecule?
Answer: The value was 79% and 53%.

Question: And the “Population Normal (%)” value [1, 5]?
Answer: The value was 98% and 95%.

Question: And the “Population Pyknosed Nuclei (%)” value [1, 5]?
Answer: The value was 6%.

Question: What about the “Population Tubulin-Different-Phenotype (%)” value [1, 5] of the same molecule?
Answer: Its value is 10% and 15%.

Question: And the “Total Cell Count” value [1, 5]?
Answer: Its value is 968 and 631.

Question: And the “Population Apoptotic (%)” value [1, 6]?
Answer: The value was 59% and 36%.

Question: And the “Population Fragmented Nuclei (%)” value [1, 6]?
Answer: The value was 15% and 11%.

Question: And the “Population Healthy Nuclei (%)” value [1, 6]?
Answer: The value was 75% and 79%.

Question: And the “Population Hoechst High Intensity Objects (%)” value [1, 6]?
Answer: Its value is 9% and 3%.

Question: What about the “Population Membrane Permeable-Phenotype (%)” value [1, 6] of the same molecule?
Answer: Its value is 6% and 2%.

Question: What about the “Population Mitochondria Different-Phenotype (%)” value [1, 6] of the same molecule?
Answer: The value was 25% and 24%.

Question: What about the “Population Mitotic Cells (%)” value [1, 6] of the same molecule?
Answer: Its value is 40% and 63%.

Question: What about the “Population Normal (%)” value [1, 6] of the same molecule?
Answer: Its value is 90% and 96%.

Question: And the “Population Pyknosed Nuclei (%)” value [1, 6]?
Answer: The value was 9% and 8%.

Question: And the “Population Tubulin-Different-Phenotype (%)” value [1, 6]?
Answer: The value was 53% and 50%.

Question: What about the “Total Cell Count” value [1, 6] of the same molecule?
Answer: Its value is 558 and 482.

Question: And the “Population Apoptotic (%)” value [2, 7]?
Answer: The value was 70%.

Question: What about the “Population Fragmented Nuclei (%)” value [2, 7] of the same molecule?
Answer: The value was 36% and 17%.

Question: And the “Population Healthy Nuclei (%)” value [2, 7]?
Answer: Its value is 54% and 73%.

Question: What about the “Population Hoechst High Intensity Objects (%)” value [2, 7] of the same molecule?
Answer: Its value is 4% and 3%.

Question: What about the “Population Membrane Permeable-Phenotype (%)” value [2, 7] of the same molecule?
Answer: The value was 8% and 9%.

Question: What about the “Population Mitochondria Different-Phenotype (%)” value [2, 7] of the same molecule?
Answer: Its value is 5% and 3%.

Question: And the “Population Mitotic Cells (%)” value [2, 7]?
Answer: Its value is 29% and 30%.

Question: And the “Population Normal (%)” value [2, 7]?
Answer: The value was 95% and 96%.

Question: What about the “Population Pyknosed Nuclei (%)” value [2, 7] of the same molecule?
Answer: The value was 9% and 8%.

Question: And the “Population Tubulin-Different-Phenotype (%)” value [2, 7]?
Answer: The value was 4% and 2%.

Question: And the “Total Cell Count” value [2, 7]?
Answer: The value was 264 and 122.

Question: And the “Population Apoptotic (%)” value [2, 8]?
Answer: The value was 38% and 60%.

Question: What about the “Population Fragmented Nuclei (%)” value [2, 8] of the same molecule?
Answer: Its value is 27% and 16%.

Question: What about the “Population Healthy Nuclei (%)” value [2, 8] of the same molecule?
Answer: The value was 50% and 60%.

Question: And the “Population Hoechst High Intensity Objects (%)” value [2, 8]?
Answer: Its value is 4%.

Question: What about the “Population Membrane Permeable-Phenotype (%)” value [2, 8] of the same molecule?
Answer: Its value is 73% and 43%.

Question: What about the “Population Mitochondria Different-Phenotype (%)” value [2, 8] of the same molecule?
Answer: Its value is 55% and 73%.

Question: And the “Population Mitotic Cells (%)” value [2, 8]?
Answer: The value was 61% and 40%.

Question: And the “Population Normal (%)” value [2, 8]?
Answer: The value was 95%.

Question: What about the “Population Pyknosed Nuclei (%)” value [2, 8] of the same molecule?
Answer: Its value is 22% and 23%.

Question: And the “Population Tubulin-Different-Phenotype (%)” value [2, 8]?
Answer: The value was 80% and 58%.

Question: What about the “Total Cell Count” value [2, 8] of the same molecule?
Answer: The value was 224 and 113.

Question: And the “Population Apoptotic (%)” value [2, 3]?
Answer: The value was 75% and 100%.

Question: What about the “Population Fragmented Nuclei (%)” value [2, 3] of the same molecule?
Answer: The value was 27% and 18%.

Question: What about the “Population Healthy Nuclei (%)” value [2, 3] of the same molecule?
Answer: Its value is 61% and 73%.

Question: What about the “Population Hoechst High Intensity Objects (%)” value [2, 3] of the same molecule?
Answer: Its value is 4% and 2%.

Question: What about the “Population Membrane Permeable-Phenotype (%)” value [2, 3] of the same molecule?
Answer: The value was 5%.

Question: And the “Population Mitochondria Different-Phenotype (%)” value [2, 3]?
Answer: Its value is 4% and 1%.

Question: And the “Population Mitotic Cells (%)” value [2, 3]?
Answer: The value was 24% and 0%.

Question: What about the “Population Normal (%)” value [2, 3] of the same molecule?
Answer: The value was 95% and 97%.

Question: And the “Population Pyknosed Nuclei (%)” value [2, 3]?
Answer: Its value is 11% and 7%.

Question: And the “Population Tubulin-Different-Phenotype (%)” value [2, 3]?
Answer: The value was 4% and 2%.

Question: What about the “Total Cell Count” value [2, 3] of the same molecule?
Answer: Its value is 273 and 146.

Question: What about the “Population Apoptotic (%)” value [2, 4] of the same molecule?
Answer: Its value is 71% and 86%.

Question: And the “Population Fragmented Nuclei (%)” value [2, 4]?
Answer: The value was 25% and 20%.

Question: And the “Population Healthy Nuclei (%)” value [2, 4]?
Answer: Its value is 50% and 57%.

Question: What about the “Population Hoechst High Intensity Objects (%)” value [2, 4] of the same molecule?
Answer: The value was 2% and 9%.

Question: And the “Population Membrane Permeable-Phenotype (%)” value [2, 4]?
Answer: Its value is 54% and 45%.

Question: What about the “Population Mitochondria Different-Phenotype (%)” value [2, 4] of the same molecule?
Answer: Its value is 42% and 53%.

Question: And the “Population Mitotic Cells (%)” value [2, 4]?
Answer: The value was 28% and 13%.

Question: And the “Population Normal (%)” value [2, 4]?
Answer: The value was 97% and 90%.

Question: And the “Population Pyknosed Nuclei (%)” value [2, 4]?
Answer: Its value is 24% and 22%.

Question: What about the “Population Tubulin-Different-Phenotype (%)” value [2, 4] of the same molecule?
Answer: The value was 49% and 48%.

Question: What about the “Total Cell Count” value [2, 4] of the same molecule?
Answer: The value was 224 and 115.

Question: And the “Population Apoptotic (%)” value [2, 5]?
Answer: The value was 80% and 93%.

Question: What about the “Population Fragmented Nuclei (%)” value [2, 5] of the same molecule?
Answer: The value was 21% and 17%.

Question: And the “Population Healthy Nuclei (%)” value [2, 5]?
Answer: Its value is 65% and 73%.

Question: What about the “Population Hoechst High Intensity Objects (%)” value [2, 5] of the same molecule?
Answer: Its value is 2% and 3%.

Question: What about the “Population Membrane Permeable-Phenotype (%)” value [2, 5] of the same molecule?
Answer: Its value is 10% and 6%.

Question: And the “Population Mitochondria Different-Phenotype (%)” value [2, 5]?
Answer: The value was 5% and 4%.

Question: And the “Population Normal (%)” value [2, 5]?
Answer: Its value is 97% and 96%.

Question: And the “Population Pyknosed Nuclei (%)” value [2, 5]?
Answer: Its value is 13% and 8%.

Question: What about the “Population Tubulin-Different-Phenotype (%)” value [2, 5] of the same molecule?
Answer: Its value is 3% and 2%.

Question: What about the “Total Cell Count” value [2, 5] of the same molecule?
Answer: Its value is 369 and 203.

Question: What about the “Population Apoptotic (%)” value [2, 6] of the same molecule?
Answer: The value was 73% and 92%.

Question: And the “Population Fragmented Nuclei (%)” value [2, 6]?
Answer: Its value is 21% and 26%.

Question: What about the “Population Healthy Nuclei (%)” value [2, 6] of the same molecule?
Answer: The value was 47% and 49%.

Question: What about the “Population Hoechst High Intensity Objects (%)” value [2, 6] of the same molecule?
Answer: The value was 3% and 8%.

Question: What about the “Population Membrane Permeable-Phenotype (%)” value [2, 6] of the same molecule?
Answer: Its value is 43%.

Question: And the “Population Mitochondria Different-Phenotype (%)” value [2, 6]?
Answer: Its value is 26% and 36%.

Question: And the “Population Normal (%)” value [2, 6]?
Answer: Its value is 96% and 91%.

Question: What about the “Population Pyknosed Nuclei (%)” value [2, 6] of the same molecule?
Answer: Its value is 30% and 24%.

Question: What about the “Population Tubulin-Different-Phenotype (%)” value [2, 6] of the same molecule?
Answer: Its value is 31% and 42%.

Question: What about the “Total Cell Count” value [2, 6] of the same molecule?
Answer: Its value is 265 and 126.
